# Screening data deposited in PubChem by NMMLSC.
# RGS4-Gao reg – human RGS4-Galphao interaction regulation; P09471; Multiplexed bead flow cytometry, RGS4-Galphao binding; actives lie on both sides; binding response (% of control), % at 10 µM; 220,000 compounds, 0.33% hits; AID 1415; in the data active = binding response below about 49% or above about 150%; inactive = in between;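 also: fluorescent Galphao activated with aluminum fluoride binding bead-coupled RGS4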
# RGS8-Gao reg – regulators of human RGS8-Galphao interaction. P09471. multiplexed bead flow cytometry, RGS8-Galphao binding; actives lie on both sides. response (percent of control binding), % at 10 µM. 220,000 compounds, 0.34% hits; in the data active = response below about 60% or above about 140%; inactive = in between;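 also: Galphao activated as the GDP aluminium fluoride complex binding bead-coupled RGS8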
# RGS7-Gao – regulators of human RGS7-Galphao interaction. P09471. Multiplexed bead flow cytometry, RGS7-Galphao binding; actives lie on both sides. binding response (% of control), % at 10 µM. 220,000 compounds, 0.35% hits. AID 1439; in the data active = binding response below about 49% or above about 150%; inconclusive = no clear call, values can overlap the other calls; inactive = in between;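 also: fluorescent Galphao held in activated GDP-AlF4 state binding bead-coupled RGS7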
# ABCG2 inh – blocks JC-1 efflux by human ABCG2 transporter; Q9UNQ0; IgMXP3 cells, flow cytometry; inhibition, % at 6.6 µM; 190,000 compounds, 0.1% hits; AID 1325;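 active = inhibition above 80%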;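 also: 0% = DMSO and 100% = nicardipine control wells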
#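 Test system: IgMXP3 (ABCG2) plus far-red-tagged CCRF-Adr (ABCB1) cells. Reagent: JC-1 dye as substrate. Timing: 10 min exposure at 25 °C with rotation, no wash. Measured by: flow cytometric JC-1 green MFI at 530 nm. Read-out: percent efflux inhibition, scaled nicardipine 100% to DMSO 0%. Control set: nicardipine and DMSO wells.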
# RGS16-Gao HTS – regulators of human RGS16-Galphao interaction; binding response (% of control), % at 10 µM; bead-based flow cytometry RGS16-Galphao binding, fluorescence; actives lie on both sides; O15492+P09471; 220,000 compounds, 0.38% hits;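 also: Galphao activated by GDP with aluminum fluoride before binding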
# Target sequence (O15492 whole entry, looked up): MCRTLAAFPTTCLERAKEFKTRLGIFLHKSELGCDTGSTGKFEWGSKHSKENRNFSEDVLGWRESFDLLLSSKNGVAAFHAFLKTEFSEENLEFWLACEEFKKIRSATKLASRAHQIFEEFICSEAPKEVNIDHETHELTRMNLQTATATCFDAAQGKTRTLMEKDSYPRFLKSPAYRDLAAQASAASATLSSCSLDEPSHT
# Target sequence (P09471 whole entry, looked up): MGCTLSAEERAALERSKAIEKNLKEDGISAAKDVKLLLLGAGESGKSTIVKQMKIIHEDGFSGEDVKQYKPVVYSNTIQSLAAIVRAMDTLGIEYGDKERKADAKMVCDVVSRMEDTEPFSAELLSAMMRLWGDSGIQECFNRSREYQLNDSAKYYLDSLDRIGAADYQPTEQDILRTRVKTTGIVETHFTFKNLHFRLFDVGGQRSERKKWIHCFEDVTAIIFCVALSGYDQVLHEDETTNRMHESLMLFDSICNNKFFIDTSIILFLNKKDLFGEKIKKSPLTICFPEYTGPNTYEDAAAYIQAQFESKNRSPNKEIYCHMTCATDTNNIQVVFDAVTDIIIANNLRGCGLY
# ABCB1 block – blocks JC-1 efflux by human ABCB1 transporter; 190,000 compounds, 0.067% hits; AID 1326; inhibition, % at 6.6 µM; CCRF-Adr cells, flow cytometry; P08183; in the data active = inhibition above about 40%;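 also: 0% = vehicle and 100% = reference inhibitor; higher value means more JC-1 retained so stronger ABCB1 efflux block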
# RGS4-Gao HTS – modulates binding between human RGS4 and Galphao. shares compounds with RGS16-Gao HTS. multiplexed bead flow cytometry, RGS–Galpha-o binding. RGS4–Galpha-o binding response, % at 10 µM. 1,600 compounds, 99% hits;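 also: fluorescently labeled Galpha-o bound to GDP with aluminium fluoride binding biotinylated RGS beads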
# Biotin-avidin – counter-screen: compounds disrupting biotin binding to avidin beads; shares compounds with RGS16-Gao HTS; streptavidin beads, fluorescein-biotin binding, flow cytometry; inhibition, % at 10 µM; 1,700 tested, under 10 active; AID 1783;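 active = inhibition above 50%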;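 also: median green fluorescence of gated singlet beads compared with DMSO control wells; 0% = DMSO wells and 100% = complete loss of bead fluorescence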
# RGS8-Gao single – confirmation of regulators of human RGS8-Galphao interaction; 1,700 compounds, 3% hits; bead-based flow cytometry RGS8-Galphao binding, fluorescence; actives lie on both sides; binding response (% of control), % at 10 µM; shares compounds with RGS16-Gao HTS; in the data active = binding response below about 72% or above about 130%; inactive = in between;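 also: Galphao activated as GDP AlF4 complex before binding bead RGS8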
# RGS7-Gao confirm – RGS7-Galphao interaction regulation, single point confirmation; shares compounds with RGS16-Gao HTS; bead-based flow cytometry RGS7-Galphao binding; actives lie on both sides; response (percent of control binding), % at 10 µM; 1,700 compounds, 7.8% hits; in the data active = response below about 75% or above about 130%; inactive = in between;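 also: fluorescent Galphao activated with GDP and aluminum fluoride binding bead-coupled RGS7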
# RGS16-Gao conf – confirmation of regulators of human RGS16-Galphao interaction. shares compounds with RGS16-Gao HTS. 1,700 compounds, 4% hits. bead-based flow cytometry, RGS16-Galphao binding; actives lie on both sides. response (% of control binding), % at 10 µM; in the data active = response below about 74% or above about 130%; inactive = in between;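 also: Galphao activated as the GDP aluminium fluoride complex binding bead-coupled RGS16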
# RGS4-Gao confirm – confirmation of regulators of human RGS4-Galphao interaction; binding response (% of control), % at 10 µM; shares compounds with RGS16-Gao HTS; 1,700 compounds, 4% hits; AID 1840; RGS4-Galphao binding, multiplexed bead flow cytometry; actives lie on both sides; in the data active = binding response below about 74% or above about 130%; inactive = in between
# RGS19-Gao single – confirmation of regulators of human RGS19-Galphao interaction; shares compounds with RGS16-Gao HTS; bead-based flow cytometry RGS19-Galphao binding; actives lie on both sides; response (percent of control binding), % at 10 µM; 1,700 compounds, 5% hits; AID 1841; in the data active = response below about 50% or above about 160%; inactive = in between;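 also: 100% = no compound control and 0% = blank background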
# * = called active by the depositor; ? = inconclusive; / = no result shown; [ ] = another dose, or the depositor's remark. Compounds with a hit are over-represented: about 0.9% of the library has one in this group of screens. Unless noted, no rule for the calls is given here.
SMILES,RGS4-Gao reg,RGS8-Gao reg,RGS7-Gao,ABCG2 inh,RGS16-Gao HTS,ABCB1 block,RGS4-Gao HTS,Biotin-avidin,RGS8-Gao single,RGS7-Gao confirm,RGS16-Gao conf,RGS4-Gao confirm,RGS19-Gao single
Cc1ccc(NC(=O)CN2C(=O)S/C(=C\C(=O)Nc3ccc(Cl)cc3)C2=O)cc1,79,79,75,-14,8.0*,-1,79*,2,104,95,105,99,91
O=C(CSc1nnc(Cc2ccccc2)o1)N1CCCc2ccccc21,93,99,98,3,/,0,/,-1,100,105,101,101,83
CCOc1ccc2[nH]c(=S)[nH]c2c1,101,101,105,13,103,1,/,/,/,/,/,/,/
COc1ccc(/C(C)=N/NC(=S)Nc2cc(C)ccc2C)cc1,101,98,?,7,100,0,/,/,/,/,/,/,/
CC(=O)c1c(C(C)=O)c(C)n(NC(=O)c2ccccc2Cl)c1C,96,98,96,1,100,0,/,/,/,/,/,/,/
O=C(Nc1ccccc1)N1CCCN(c2ccc(C(F)(F)F)cc2[N+](=O)[O-])CC1,23*,41*,?,/,21*,/,/,-2,102,101,99,103,106
COC(=O)Nc1nnc(/C=C/c2ccc(OC)cc2)s1,98,90,96,-1,49,0,/,/,/,/,/,/,/
Cc1nc(C(F)(F)F)ccc1C(=O)N1CCCCC1,3.0*,31*,?,/,5.8*,/,/,0,102,98,103,102,96
CC(C)CCN1CCC(N)=NC1=O,234*[activator],110,217*[activator],5,191*[activator],1,/,-2,115,104,116,107,86
O=[N+]([O-])c1cccc(/C=N/n2c(COc3ccccc3)n[nH]c2=S)c1,118,140,117,-4,272*[activator],-1,118*,-2,93,88,85,89,75
O=C(O)CNC(=O)CC1S/C(=N/N=C2/NC(=O)CS2)NC1=O (configuration not stated),113,113,114,8,117,0,/,/,/,/,/,/,/
O=C(NCCN=C1NS(=O)(=O)c2ccccc21)c1ccncc1,148,114,163*[activator],2,125,0,148*,-1,101,98,101,101,100
CCCCOCCCNC1=NCCCCC1,87,86,90,0,-11*,0,87*,/,/,/,/,/,/
COc1cccc(Oc2cn[nH]c2-c2ccc(OC)cc2O)c1,133,93,281*[activator],1,107,0,133*,/,/,/,/,/,/
